Assay results published in article PMC10870986 (Indian Journal of Endocrinology and Metabolism, 2023).

What was measured:
[1] = Semaglutide in type 2 diabetes, cross sectional study; format: in vivo, human; settings: Likert 5-point scale
[2] = Case: diazoxide in Prader-Willi Syndrome; format: in vivo, human; settings: child with PWS
[3] = Case series: immune check point inhibitor induced endocrine dysfunction; format: in vivo, human; settings: series of ten patients with IRAE
[4] = Case: nivolumab induced endocrine dysfunction; format: in vivo, human; settings: single patient, 240 mg fortnightly, after 10 cycles
[5] = Case: growth hormone therapy in short stature with Crohn's disease; format: in vivo, human; settings: single patient
[6] = Hyperprolactinemia in patients referred to a tertiary care hospital; format: in vivo, human; settings: for drug-induced hyperprolactinemia with prolactin levels greater than 100 ng/ml: number of cases / drug-induced hyperprolactinemia with prolactin levels less than 100 ng/ml: number of cases: 11 drug-induced cases among 58
[7] = format: in vivo, human
In short: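 Observational study of 167 diabetic outpatients seen January–June 2023. All had HbA1c, FPG and PPG uncontrolled on two or three oral hypoglycaemic agents and were unwilling to start insulin. Imeglimin was added as the third or fourth agent, and FPG, PPG, HbA1c and adverse effects were recorded afterwards.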

[8] = ref not given, cited from earlier work
[9] = format: in vivo, human; remark: listed apart in the source
[10] = Case: cabozantinib for metastatic MTC; format: in vivo, human; settings: single patient
[11] = Case: hypomagnesemia; format: in vivo, human; settings: single child, Tab. MgO 200mg TID
[12] = Etiological profile of hyperprolactinemia, Endocrine OPD; format: in vivo, human; settings: 50 subjects with hyperprolactinemia; use of drugs 56% of etiologies; Domperidone with and without PPI
[13] = Case: Chiari Frommel syndrome treated with bromocriptine; format: in vivo, human; settings: single patient, 2.5mg for one month
[14] = Giant prolactinoma case series, response to cabergoline; format: in vivo, human; settings: follow-up MRI in 17 patients
In short: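 Patients with giant prolactinoma all received cabergoline, dose range 0.5-7 mg/week, over a mean follow-up of 11.78 ± 14.89 months. Tumour shrinkage was judged against the baseline maximum tumour dimension on follow-up MRI, which was available for 17 patients.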

[15] = Case: ACTH and prolactin co-secreting pituitary adenoma treated with cabergoline; format: in vivo, human; settings: single patient
[16] = format: in vivo, human; settings: orlistat 120 mg thrice daily, mean [SD]
[17] = Orlistat vs orlistat + resveratrol in overweight/obese subjects, 12 weeks; format: in vivo, human
[18] = fulminant hepatic failure, fatal
[19] = last Ketoconazole dose the night before surgery, isoflurane anaesthesia
[20] = single patient on Ketoconazole 1200 mg/day and spironolactone 200 mg/day

For CC[C@H](C)[C@H](NC(=O)[C@H](Cc1ccccc1)NC(=O)[C@H](CCC(=O)O)NC(=O)[C@H](CCCCNC(=O)COCCOCCNC(=O)COCCOCCNC(=O)CC[C@H](NC(=O)CCCCCCCCCCCCCCCCC(=O)O)C(=O)O)NC(=O)[C@H](C)NC(=O)[C@H](C)NC(=O)[C@H](CCC(N)=O)NC(=O)CNC(=O)[C@H](CCC(=O)O)NC(=O)[C@H](CC(C)C)NC(=O)[C@H](Cc1ccc(O)cc1)NC(=O)[C@H](CO)NC(=O)[C@H](CO)NC(=O)[C@@H](NC(=O)[C@H](CC(=O)O)NC(=O)[C@H](CO)NC(=O)[C@@H](NC(=O)[C@H](Cc1ccccc1)NC(=O)[C@@H](NC(=O)CNC(=O)[C@H](CCC(=O)O)NC(=O)C(C)(C)NC(=O)[C@@H](N)Cc1cnc[nH]1)[C@@H](C)O)[C@@H](C)O)C(C)C)C(=O)N[C@@H](C)C(=O)N[C@@H](Cc1c[nH]c2ccccc12)C(=O)N[C@@H](CC(C)C)C(=O)N[C@H](C(=O)N[C@@H](CCCNC(=N)N)C(=O)NCC(=O)N[C@@H](CCCNC(=N)N)C(=O)NCC(=O)O)C(C)C [semaglutide], the “patients rating strongly agree or agree for adverse event: diarrhoea” value [1] was 91.3%, the “patients rating strongly agree or agree for adverse event: loss of appetite” value [1] was 87.4% and the “patients rating strongly agree or agree for adverse event: nausea” value [1] was 93.5%.

In the case of CC1=NS(=O)(=O)c2cc(Cl)ccc2N1 [diazoxide], the tolerability ([2]; 3 mg/kg/d) was “well tolerated” and the effect on hyperphagia ([2]; 3 mg/kg/d in two divided doses, after 3 weeks) was “perceptible reduction in hyperphagia”.

With nivolumab the “patients with isolated thyroid dysfunction on the drug” value [3] was “five” and the “immune-related adverse events diagnosed” value [4] was “checkpoint inhibitor induced diabetes mellitus (CPI-DM) and central adrenal insufficiency”.

With “rHGH: recombinant growth hormone injection” the catchup growth ([5]; 0.18mg/kg/week, 6 months) was 7 cm and the “growth thereafter at higher doses” value ([5]; 0.3mg/kg/week, undiagnosed Crohn's disease) was “height remained static”.

In the case of CCN1CCC[C@H]1CNC(=O)c1cc(S(N)(=O)=O)ccc1OC [levosulpiride], the “drug-induced hyperprolactinemia with prolactin levels greater than 100 ng/ml: number of cases” value [6] was 5 cases, the “drug-induced hyperprolactinemia with prolactin levels less than 100 ng/ml: number of cases” value [6] was 1 cases and the “prolactin levels in drug-induced hyperprolactinemia” value ([6]; statement of the conclusion) was > 100 ng/mL.

For C[C@H]1N=C(N(C)C)N=C(N)N1 [imeglimin], the “most common adverse effect” value ([7]; n=167) was “gastrointestinal issues”, the “HbA1c after imeglimin was added” value ([7]; n=167, add-on to two or three OHAs, baseline 9.1±1.8, p=0.004) was 7.2±1.2 and the “FPG after imeglimin was added” value ([7]; n=167, add-on to two or three OHAs, baseline 176.61±45.75, p=0.013) was 108.05±24.79. The “PPG after imeglimin was added” value ([7]; n=167, add-on to two or three OHAs, baseline 247.86±68.17, p=0.020) was 156.49±38.53.

For COc1cc(CNC(=O)CCCC/C=C/C(C)C)ccc1O [capsaicin], the “pain control, capsaicin lotion compared with placebo” value ([8]; analysis on treatment intention, all pain measures) is listed as “insignificant improvement in pain control”, the “pain relief, topical capsaicin cream […], multicenter controlled trial” value ([8]; initial results, vs placebo) is listed as “more relief of the pain associated with diabetic neuropathy than placebo” and the “tolerability, capsaicin […] cream” value ([8]; may lead to withdrawal from the study) is listed as “local skin irritation, which is often mild and transient”. For the same molecule, the “pain relief, capsaicin […] cream applied to the painful area” value ([8]; painful diabetic neuropathy) was “significant pain relief” and the “pain relief, topical capsaicin […] for four to six weeks” value [8] was “either complete or significant relief”.

For CC(=O)N1CCN(c2ccc(OCC3COC(Cn4ccnc4)(c4ccc(Cl)cc4Cl)O3)cc2)CC1 (centres unmarked) [Ketoconazole], the “ALT, 5th post operative day” value [9, 18] was 5053 U/L, the “AST, 5th post operative day” value [9, 18] was 7844 L⁻¹ and the “GGT, 5th post operative day” value [9, 18] was 207 U/L. For the same molecule, the “INR, 5th post operative day” value [9, 18] was > 11, the “PT, 5th post operative day” value [9, 18] was > 120 s and the “aPTT, 5th post operative day” value [9, 18] was > 180 s. The “ALT, 4th post operative day” value [9, 19] was 433 U/L, the “AST, 4th post operative day” value [9, 19] was 370 U/L and the “GGT, 4th post operative day” value [9, 19] was 233 U/L. The “ALT before the surgery” value [9, 20] was 30 IU/ml and the “AST before the surgery” value [9, 20] was 27 IU/ml.

With COc1cc2nccc(Oc3ccc(NC(=O)C4(C(=O)Nc5ccc(F)cc5)CC4)cc3)c2cc1OC [cabozantinib] the “response of metastatic MTC” value [10] was “good response” and the tolerability [10] was “stopped due to side effects”.

With [O]=[Mg] [MgO] the calcium on treatment [11] was 9.2 mg/dL and the “Serum Magnesium on treatment” value ([11]; at presentation 0.4mg/dl) was 1.2 mg/dL.

In the case of Cc1nc2n(c(=O)c1CCN1CCC(c3noc4cc(F)ccc34)CC1)CCCC2 [Risperidone], the “Among the drugs causing hyperprolactinemia: share of cases” value [12] was 7.14%, the “drug-induced hyperprolactinemia with prolactin levels greater than 100 ng/ml: number of cases” value [6] was 1 cases and the “drug-induced hyperprolactinemia with prolactin levels less than 100 ng/ml: number of cases” value [6] was 1 cases.

In the case of O=c1[nH]c2ccccc2n1CCCN1CCC(n2c(=O)[nH]c3cc(Cl)ccc32)CC1 [Domperidone], the “Among the drugs causing hyperprolactinemia: share of cases” value [12] was 53.57% and the “drug-induced hyperprolactinemia with prolactin levels less than 100 ng/ml: number of cases” value [6] was 3 cases.

With CC(C)C[C@H]1C(=O)N2CCC[C@H]2[C@]2(O)O[C@](NC(=O)[C@@H]3C=C4c5cccc6[nH]c(Br)c(c56)C[C@H]4N(C)C3)(C(C)C)C(=O)N12 [bromocriptine] the effect on galactorrhea [13] was “Milk secretion was slowed down”.

With Cc1cc2c(s1)Nc1ccccc1N=C2N1CCN(C)CC1 [Olanzapine] the “Among the drugs causing hyperprolactinemia: share of cases” value [12] was 3.57%.

With CN[C@H]1CC[C@@H](c2ccc(Cl)c(Cl)c2)c2ccccc21 [Sertraline] the “Among the drugs causing hyperprolactinemia: share of cases” value [12] was 3.57%.

For C=CCN1C[C@H](C(=O)N(CCCN(C)C)C(=O)NCC)C[C@@H]2c3cccc4[nH]cc(c34)C[C@H]21 [cabergoline], the “Tumor shrinkage <50%, share of patients” value ([14]; 2 patients) was 11.76%, the “disappearance of radiologically detectable tumor, share of patients” value ([14]; 2 patients) was 11.76% and the “Tumor shrinkage of >50% from the baseline, share of patients” value ([14]; 13 patients) was 76.47%. The “outcome at increased dose” value ([15]; cabergoline 2mg/week) was “developed adrenal insufficiency”, the Follow up prolactin ([15]; on cabergoline 0.5mg/week, before dose increase) was 15737 miu/l and the Stimulated cortisol ([15]; post 3 days of cabergoline 0.5mg/week) was 535 nmol/L. It also gave a 8am cortisol ([15]; post 3 days of cabergoline 0.5mg/week, before 525nmol/l) of 132 nmol/L and a Prolactin ([15]; post 3 days of cabergoline 0.5mg/week, before 20982miu/l) of 9215 miu/l.

With CCCCCCCCCCC[C@@H](C[C@@H]1OC(=O)[C@H]1CCCCCC)OC(=O)[C@H](CC(C)C)NC=O [orlistat] the “mean weight loss after 2 months, group 2” value ([16]; patients with diabetes) was 6.3 [4.9] %, the “mean weight loss after 4 months, group 2” value ([16]; patients with diabetes) was 8.7 [4.7] % and the “mean weight loss after 6 months, group 2” value ([16]; patients with diabetes) was 12.9 [2.4] %. For the same molecule, the “mean weight loss after 2 months, group 1” value ([16]; patients without diabetes) was 7.1 [6.1] %, the “mean weight loss after 4 months, group 1” value ([16]; patients without diabetes) was 14.6 [12.9] % and the “mean weight loss after 6 months, group 1” value ([16]; patients without diabetes) was 16.1 [6.7] %. For the same molecule, the “mean weight loss after 2 months, group 3” value ([16]; prediabetic patients) was 6 [2.6] %, the “mean weight loss after 4 months, group 3” value ([16]; prediabetic patients) was 15.5 [15.4] % and the “mean weight loss after 6 months, group 3” value ([16]; prediabetic patients) was 15.8 [6.2] %. The “diarrhoea, number of patients” value [17] was 7 patients, the “weight loss, patients with diabetes with a BMI >=30” value ([17]; sub-group, p=0.045) was -1.04 kg and the “weight loss, patients with diabetes with steatosis” value ([17]; sub-group, p=0.048) was -0.44 kg. The “weight loss compared to baseline” value ([17]; thrice daily, 247 completers, mean body weight ~80 kg) was -2.92 kg.
